From PubChem
APJ antag = antagonists of human apelin receptor APJ, primary screen, CHO-K1 cells, beta-arrestin complementation, luminescence; P35414; inhibition, % at 20 µM; 330,000 tested, 0.32% active; AID 2521, 2010;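 active = inhibition above about 40% at 20 µM, limit read from the data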;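 also: cells challenged with 10 nM apelin-13 agonist together with compound; plate controls were apelin-13 plus DMSO wells for no effect and DMSO wells lacking apelin-13 for full effect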
CXCR6 block = CXCR6 receptor inhibitors, primary screen, cell-based, beta-arrestin, luminescence, CHO-K1 PathHunter, 1536-well; inhibition, % at 20 µM; 360,000 tested, 0.36% active; in the data active = inhibition above about 34%, passing the limit was not always enough;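 also: antagonist mode with CXCL16 agonist at 10 nM final; 0% = 10 nM CXCL16 with DMSO and 100% = unstimulated wells without agonist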
EBI2 block = EBI2 receptor antagonists, beta-arrestin recruitment, primary screen, cell-based, luminescence, 7a,25-OHC stimulation, uHTS | AID 651636, 2012 | G-protein coupled receptor 183 (Homo sapiens), P32249 | 360,000 tested, 0.81% active | inhibition, % at 5 µM | 7a,25-OHC stimulated; in the data active = inhibition above about 38%;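 also: enzyme fragment complementation signal reports receptor beta-arrestin coupling in cells; 0% = agonist plus DMSO wells and 100% = wells without agonist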
CCR6 antag = CCR6 receptor antagonists, primary screen, cell-based, CHO-K1, luminescence, beta-arrestin, uHTS. 340,000 tested, 0.49% active. inhibition, % at 20 µM. CHO-K1 CCR6 PathHunter beta-arrestin, CCL20-stimulated;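 active = compounds whose inhibition of the agonist-driven luminescence signal at 20 µM reaches about 50%, limit read from the data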;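 also: cells stimulated with CCL20 at 14 nM final; plate controls were DMSO with CCL20 for no effect and DMSO without agonist for full effect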
Target sequence (P51684 whole entry, looked up): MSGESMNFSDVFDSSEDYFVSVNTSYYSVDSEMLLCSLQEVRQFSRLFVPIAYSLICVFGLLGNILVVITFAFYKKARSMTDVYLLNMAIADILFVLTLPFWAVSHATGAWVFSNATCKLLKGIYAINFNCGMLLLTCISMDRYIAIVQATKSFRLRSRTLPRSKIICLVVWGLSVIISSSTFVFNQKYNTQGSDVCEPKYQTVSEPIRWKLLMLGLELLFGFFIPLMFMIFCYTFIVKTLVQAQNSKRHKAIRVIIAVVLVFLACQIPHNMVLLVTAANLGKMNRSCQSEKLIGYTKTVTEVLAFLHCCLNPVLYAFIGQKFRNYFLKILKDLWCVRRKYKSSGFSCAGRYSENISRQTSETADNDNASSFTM
iPSC survival up = enhancers of single-cell hiPSC survival, primary screen, ATPlite luminescence. 100% = ROCK inhibitor wells, 0% = DMSO. survival enhancement, % at 20 µM. 360,000 tested, 0.044% active; in the data active = survival enhancement above about 18%;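 also: cells exposed to compounds for 16 hours before the ATP read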
APJ ag = agonists of human apelin receptor APJ, primary screen, CHO-K1 cells, PathHunter beta-arrestin, luminescence. 330,000 tested, 0.11% active. activation, % at 20 µM. AID 2520, 2010. 0% DMSO wells, 100% apelin. P35414;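 active = activation more than six SD over the plate average, tested at 20 µM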;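 also: 0% = DMSO alone and 100% = apelin-13 at 10 nM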
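Assay system – PathHunter CHO-K1 APJ (AGTRL-1) beta-arrestin reporter cells · Compound – one dose, 20 µM compound, 1% DMSO · Timing – compound 90 min 25 °C, reagent 1 h · Measured by – luminescence from split beta-galactosidase complementation, Galacton Star/Emerald II substrate · Measure – beta-arrestin recruitment to APJ as agonist activity, luminescent signal · Benchmarks – DMSO vs Apelin-13 10 nM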
APJ antag conf = APJ antagonists blocking beta-arrestin recruitment, confirmation, cell-based, luminescence, single concentration, uHTS hits; 950 tested, 66% active; shares compounds with APJ antag; inhibition, % at 20 µM; antagonist mode; in the data active = inhibition above about 50%
Starred values were filed as active, the others as inactive; x = no result shown. Shown are actives, neighbours in structure and some others; about 1.5% of the full set was active somewhere.

SMILES	APJ antag	CXCR6 block	EBI2 block	CCR6 antag	iPSC survival up	APJ ag	APJ antag conf
COc1cccc2sc(N3CCN(C(=O)c4ccc([N+](=O)[O-])o4)CC3)nc12	-143	-27	4	-13	0	30	x
O=C(/C=C/c1ccco1)N1CCN(c2ccccc2)CC1	13	2	2	9	-1	-1	x
Cc1cccc2cc3c(N)c(C(=O)N4CCOCC4)sc3nc12	51*	7	2	23	-1	-11	7
CCN(C(=O)COC(=O)c1cccnc1SC)C1CCS(=O)(=O)C1 (stereo not drawn)	45*	-9	-16	-3	4	-3	33
CC(C)C[C@@H](CN1CCCC1CN1C(=S)NC[C@@H]1Cc1ccccc1)N1C[C@H](Cc2ccc(O)cc2)N(CCc2ccccc2)C1=S (stereo partly drawn)	x	0	22	x	-2	x	x
O=C(/C=C/c1cccs1)N1CCOCC1	7	8	-9	1	7	-2	x
COc1cc(O)c2c(c1)COC2=O	44*	6	-4	-15	0	2	25
O=C(C[N+]1(CC#Cc2ccccc2)CCCCC1)c1ccc(Cl)cc1	57*	27	13	30	-2	-10	18
Cc1cc(OCC(=O)NNC(=S)NC(=O)c2cccs2)ccc1Cl	34	13	5	17	0	-9	x
CC(C)CC(=O)Nc1cc2c3c(c1)C(C)C(=O)N3CCC2 (stereo not drawn)	5	-8	1	3	-1	11	x
CCN(CC)CC(=O)c1ccc(-c2ccccc2)cc1	94*	30	18	72*	-1	-19	114*
CC(C)OCCCn1c(=N)c(S(=O)(=O)c2ccccc2)cc2c(=O)n3ccccc3nc21	43*	10	9	1	0	-4	-14
CNS(=O)(=O)c1cccc(C(=O)OCC(=O)c2cc3ccccc3o2)c1	81*	43*	13	73*	0	-11	69*
CN(Cc1cccc(Cl)c1)C(=O)C1CCC(=O)N(C2CC2)C1 (stereo not drawn)	-4	-5	4	5	1	-3	x
O=C(Nc1nc(-c2cc(F)ccc2F)cs1)C1=COCCO1	10	4	17	11	1	-3	x
O=C(NNC(=S)Nc1ccc(Cl)cc1Cl)c1ccc(N2CCOCC2)c([N+](=O)[O-])c1	40*	25	9	27	-1	-5	62*
CCN(CC)C(=S)SSC(=S)N(CC)CC	71*	51*	12	60*	-2	-15	108*
CN(C)CCCNC(=O)c1ccc(-c2nc(-c3ccc(Cl)cc3)cs2)cc1	52*	14	22	82*	-3	0	94*
CC(OC(=O)c1cc(=O)c2cc(Cl)ccc2o1)C(=O)N1CCCC1 (stereo not drawn)	21	5	1	9	0	4	x
O=C(OCn1ncc(Cl)c(Cl)c1=O)c1ccc(F)cc1	24	x	x	x	x	-3	x
CC(=O)Nc1ccc(Nc2ccc3nonc3c2[N+](=O)[O-])cc1	-13	-6	-10	-6	0	1	x
CNC[C@H](CC1CCCCC1)NC[C@H](Cc1ccccc1)NCCC12CC3CC(CC(C3)C1)C2	44*	36	7	x	-6	-3	39
Cc1ccc(C2=NN3C(C(=O)c4ccccc4)Oc4ccccc4C3C2)cc1 (stereo not drawn)	46*	20	18	13	-4	3	46
Cc1cc(Nc2nc3ccccc3nc2Cl)n(-c2ccc([N+](=O)[O-])cc2)n1	49*	33	40	56*	-1	-12	-2
COc1cccc(C(C(=O)NC2CCCCC2)N(C(=O)Cc2cccs2)c2ccc(-n3cnnn3)c(OC)c2)c1 (stereo not drawn)	6	6	10	2	-1	-3	x
